Assay outcomes as filed in PubChem.
NTR1 agonist: agonists of human NTR1, primary screen, imaging, U2OS cells, beta-arrestin-GFP, high content; 0.17% of 330,000 active; activation, % at 20 µM; NTR1-U2OS beta-arrestin-GFP spot imaging, agonist mode;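 active means activation at or above 40% of the spot to cytoplasm intensity ratio, with at least 20 cells analyzed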
MC4R ag barr: MC4R agonists recruiting beta-arrestin, primary screen, cell-based, luminescence, agonist arm of biased-ligand search; Melanocortin receptor 4 (Homo sapiens), P32245; U2OS MC4R beta-arrestin complementation; percent of melanotan II response, DMSO zero; activation, % at 8.9 µM; 0.98% of 360,000 active;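 active means activation above a per-plate cutoff, the mean activation of sample wells on that plate plus 3 SD, cut at about 8% in these data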
MC4R antagonist: MC4R antagonists of cAMP signaling, primary screen, cell-based, TR-FRET, antagonist arm of biased-ligand search; 0.48% of 360,000 active; AID 540295, 2011; Melanocortin receptor 4 (Homo sapiens), P32245; MC4R-expressing cells, MTII-stimulated cAMP, LANCE TR-FRET; inhibition, % at 6.5 µM;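 active means inhibition above its plate's cutoff, the mean of tested wells on that plate plus 3 SD, cut at about 29% in these data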
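System: U2OS cells stably expressing human melanocortin 4 receptor (MC4R). Reagent: Melanotan II challenge after compound preincubation. Doses: 6.5 µM. Times: 30-min compound, 1-h challenge, 1-h detection, room temperature. Measured by: TR-FRET with Eu-cAMP and labeled anti-cAMP, 671 nm. Replicates: singlicate.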
HTR2A ag: mouse Htr2a agonists via beta-arrestin recruitment, primary screen, cell-based, luminescence | AID 624169, 2012 | CHO-K1 mHTR2A beta-arrestin complementation; percent of 30 µM serotonin response | activation, % at 7.6 µM | 0.66% of 360,000 active;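 active means activation above a run cutoff, the mean activation of all tested compounds plus 3 SD, cut at about 14% in these data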
Hep lipid drop: inhibitors of hepatocyte lipid droplet formation, primary screen, imaging, high-throughput imaging, BODIPY stain; AML12 mouse hepatocytes, oleate lipid droplets; inhibition, % at 6.5 µM; 0.4% of 240,000 active;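 active means lipid droplet intensity inhibited by at least 50%, with more than 500 cells counted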
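Assay system: AML12 mouse liver cells | Compound: 6.5 µM single-point dosing | Schedule: Overnight exposure | Technique: Fluorescence imaging, 20x objective, two fields per well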
PREPL inh: PREPL enzyme inhibitors, primary screen, biochemical, fluorescence polarization; inhibition, % at 5.96 µM; Prolyl endopeptidase-like (Homo sapiens), Q4J6C6; recombinant PREPL, fluorescence polarization activity-based probe; 0.68% of 320,000 active; in the data active means inhibition above about 43%
Target sequence (Q4J6C6 whole entry, looked up): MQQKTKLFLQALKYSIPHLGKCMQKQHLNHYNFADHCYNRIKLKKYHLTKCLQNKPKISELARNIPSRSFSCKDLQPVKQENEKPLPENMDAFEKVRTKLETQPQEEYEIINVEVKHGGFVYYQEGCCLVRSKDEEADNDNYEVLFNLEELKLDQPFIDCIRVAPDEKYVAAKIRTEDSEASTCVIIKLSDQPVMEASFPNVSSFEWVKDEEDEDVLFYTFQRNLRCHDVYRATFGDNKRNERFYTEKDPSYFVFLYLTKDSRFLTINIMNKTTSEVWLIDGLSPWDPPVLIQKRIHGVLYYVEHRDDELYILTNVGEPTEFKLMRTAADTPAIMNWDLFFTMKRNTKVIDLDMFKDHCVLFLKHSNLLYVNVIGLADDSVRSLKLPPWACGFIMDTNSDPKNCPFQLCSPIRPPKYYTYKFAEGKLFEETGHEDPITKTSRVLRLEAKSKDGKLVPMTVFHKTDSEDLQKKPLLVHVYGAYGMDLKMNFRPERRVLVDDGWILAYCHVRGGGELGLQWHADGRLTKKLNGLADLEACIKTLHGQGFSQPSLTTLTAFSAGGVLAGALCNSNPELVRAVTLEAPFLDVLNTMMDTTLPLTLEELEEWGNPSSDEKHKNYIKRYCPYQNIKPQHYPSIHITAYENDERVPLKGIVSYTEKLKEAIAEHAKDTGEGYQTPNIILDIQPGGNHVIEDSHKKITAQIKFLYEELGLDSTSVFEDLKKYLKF
Of the large screens only hits and unclear results are named; the others gave an inactive call. Compounds with a hit are over-represented: about 2.7% of the library has one in this group of screens.

COc1ccc(-c2cc(NC(C)=O)c3ncc(-c4ccc(OC)c(OC)c4)n3c2)c(OC)c1	none (no result: NTR1 agonist, Hep lipid drop, PREPL inh)
COc1ccccc1NC(=O)NCc1nc(-c2ccc(C(F)(F)F)cc2)no1	MC4R ag barr 8.5
CC(C)c1ccc(/C=C(\c2nc3ccccc3[nH]2)S(=O)(=O)c2ccccc2)cc1	Hep lipid drop 54
Cc1ccc2oc(-c3cccc(NC(=O)Cc4cccs4)c3)nc2c1	MC4R ag barr 13 (no result: Hep lipid drop)
CCOc1cc(/C=N/NC(N)=S)cc(Br)c1OCc1ccccc1C	NTR1 agonist 42.1
Cc1ccc(S(=O)(=O)NCC(=O)OCC(=O)N2N=C(c3ccc(Cl)cc3)CC2c2ccco2)cc1C (configuration not stated)	MC4R ag barr 9.2
Cc1ccsc1/C=N\NC(=O)Cn1nnc2ccccc21	none
COc1ccc(S(=O)(=O)NC(=O)C2(C)CCN2C(=O)Cc2cccc3ccccc23)cc1 (configuration not stated)	none (no result: NTR1 agonist, Hep lipid drop, PREPL inh)
CCOC(=O)c1cnc(-n2cc(C)cn2)nc1NCc1ccc2c(c1)OCO2	PREPL inh 58 (no result: Hep lipid drop)
O=C(COc1ccc(C2SCCS2)cc1)Nc1ccc(Cl)cc1	Hep lipid drop inconclusive
Cc1ccc(N(C(=O)C(F)(F)F)C(C(=O)NC2CCCCC2)c2cccs2)cc1 (configuration not stated)	MC4R ag barr 15 (no result: Hep lipid drop)
C=C(CN(C)C)C(=O)c1cc(C)ccc1C	MC4R antagonist 47 (no result: NTR1 agonist, Hep lipid drop, PREPL inh)
COc1ccc(N2CCN(Cc3cc(=O)oc4cc(C)c(Cl)cc34)CC2)cc1	none
CC(C)NC(=O)NC(=O)CSc1nnc(COc2ccccc2F)n1C(C)C1CC2CCC1C2 (configuration not stated)	MC4R ag barr 9.5 (no result: Hep lipid drop)
Cc1cc(C)nc(SCC(=O)Nc2ncc(Cc3cccc(Cl)c3Cl)s2)n1	MC4R ag barr 8.8
COC(=O)c1nn(-c2ccc(Oc3ccccc3)cc2)c(=O)cc1O	none
CCCS(=O)c1nc(C)cc(C)c1S(C)(=O)=O (configuration not stated)	none
O=C(Nc1cccc(NC(=O)c2cc([N+](=O)[O-])ccc2Cl)n1)c1cc([N+](=O)[O-])ccc1Cl	HTR2A ag 21 (no result: Hep lipid drop)
O=C1c2ccccc2[C@@H]2C[C@H](NC34CC5CC(CC(C5)C3)C4)[C@@H](O)CCN12	none (no result: Hep lipid drop, PREPL inh)
COC(=O)c1sc2ncccc2c1OCc1ccc(Cl)cc1	MC4R ag barr 8.8 (no result: Hep lipid drop)
Cc1cccc(N2CCN(S(=O)(=O)c3ccc4c(c3)CCN4C(=O)CCC(=O)O)CC2)c1C	HTR2A ag 18 (no result: Hep lipid drop)
O=C(NCC1OCCc2ccccc21)c1ccc(NC(=O)c2cccc(Br)c2)cc1 (configuration not stated)	MC4R ag barr 9.5
Cc1cc(NC(=O)CSc2nc3ccccc3c(=O)n2Cc2ccccc2)no1	MC4R ag barr 8.5 (no result: Hep lipid drop)
O=C1NC(=O)c2cc(Br)cc3cccc1c23	MC4R ag barr 8.9
Cc1cccc(OCC(=O)O/N=C(\N)c2ccc(Cl)cc2)c1	MC4R ag barr 12
Cc1ccc(CONS(=O)(=O)c2cc(C)ccc2C)cc1	MC4R ag barr 8.2 (no result: Hep lipid drop)
O=C(Nc1ccc2oc(-c3ccc4ccccc4c3)nc2c1)c1ccc2c(c1)OCCO2	MC4R ag barr 8.6 (no result: Hep lipid drop)
COc1ccc(CNC(=O)CC(C)S(=O)(=O)c2ccc3c(c2)NC(=O)CO3)cc1 (configuration not stated)	none
Cc1ncsc1CCOC(=O)C12CC3CC(CC(C3)C1)C2	HTR2A ag 16 (no result: Hep lipid drop)
Cn1c(=O)cc(OCC(=O)NCCCN2CCN(c3ccccc3F)CC2)c2ccccc21	HTR2A ag 25
CCCCCCn1ccc(=N)cc1	none (no result: Hep lipid drop)
CC(C)Oc1cccc(C(=O)C2CCCN(S(C)(=O)=O)C2)c1 (configuration not stated)	MC4R antagonist 29
CNC(=O)c1ccc(Nc2nnc(-c3ccc(O)cc3)c3ccccc23)cc1	none
O=S(=O)(Nc1ccc(N=Nc2ccccc2)cc1)c1ccccc1	MC4R ag barr 8.3
Cc1ccccc1Oc1cc(-n2ncc(Cl)c(Cl)c2=O)ncn1	MC4R antagonist 51 (no result: NTR1 agonist)
O=C(NCCNS(=O)(=O)c1cccc(C(F)(F)F)c1)c1cc(OCC(F)(F)F)ccc1OCC(F)(F)F	MC4R ag barr 28.2 (no result: Hep lipid drop)
COc1ccccc1-c1cnc(C(O)c2ccc(F)cc2C)[nH]1 (configuration not stated)	none (no result: NTR1 agonist, Hep lipid drop, PREPL inh)
CCN(CC)CCCNC(=O)c1cc2nc3c(c(C(F)(F)F)n2n1)CCc1ccccc1-3	none
Cc1ccc(C(=O)O/N=C(\c2ccccc2)c2ccncc2)cc1	PREPL inh 88
C#CCOCCOCCOCCNc1nc(N2CCN(C(=O)CCCCCCCCCCNC(=O)[C@H](CCCCN)n3cc(C[C@@H](C)CC)nn3)CC2)nc(N2CCN(C(=O)CCCCCCCCCCNC(=O)[C@@H]([C@H](C)O)n3cc(C)nn3)CC2)n1	MC4R antagonist 44 (no result: Hep lipid drop)
Oc1ccc(/C=N/n2c(-c3ccco3)csc2=Nc2cccnc2)c(O)c1	none
C[C@@H]1CCCCO[C@H](CN(C)S(=O)(=O)c2cn(C)cn2)[C@@H](C)CN([C@H](C)CO)C(=O)c2cc(NC(=O)c3ccncc3)ccc2O1	none (no result: NTR1 agonist, Hep lipid drop, PREPL inh)
COc1cc(C(=O)NCCN2C(=O)S/C(=C\c3cccs3)C2=O)cc(OC)c1OC	none
Cc1cc(C(=O)Nc2c(C)nn(Cc3ccc(F)cc3)c2C)on1	none (no result: Hep lipid drop)
CCNC(=O)C1(C)CCN(Cc2ccccc2C#N)C1 (configuration not stated)	none (no result: NTR1 agonist, Hep lipid drop, PREPL inh)
COc1ccc(NC(=O)c2cc3sccc3n2Cc2ccc(F)cc2)cc1OC	none (no result: Hep lipid drop)
CC(=O)c1cccc(NC(=S)NC(=O)c2ccc(Br)cc2)c1	MC4R ag barr 8.5
CC(C)(C)c1ccc(OCc2cnc(Cl)s2)cc1	MC4R ag barr 9.3
C=CCn1c(SCC(=O)Nc2nccs2)nnc1-c1cc2cccc(OC)c2o1	MC4R ag barr 9.3
CCCCCCOC(=O)c1ccc(N)cc1	none
COc1ccc([C@H]2CC(=O)C[C@@H](CCn3cc(-c4nccn4C)nn3)O2)cc1	none (no result: NTR1 agonist, MC4R ag barr, MC4R antagonist, Hep lipid drop, PREPL inh)
Cc1ccc(Cn2c(SCC(=O)Nc3cc(C)on3)nc3ccccc3c2=O)cc1	MC4R ag barr 8.8
COc1ccccc1CC(=O)Nc1ccon1	none
COc1cc(NC(=O)COc2c(C)cc(C)cc2[N+](=O)[O-])c(OC)cc1Cl	MC4R ag barr 8.4
O=C(COC(=O)c1cccc(Br)c1)NC(=O)NC1CCCC1	MC4R ag barr 8.8 (no result: Hep lipid drop, PREPL inh)
Clc1ccccc1-c1nc2nc3ccccc3nc2n1-c1ccc2c(c1)OCO2	none
